# Source: PubChem
# HSF1 inh: HSF1 inhibition | NIH3T3-HGL HSE-luciferase, MG132-induced, luminescence 8 h; active compounds read low | activity change, negative = inhibition, % at 7.5 µM (by protocol) | 300,000 compounds, 0.77% hits | AID 2098;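 active means more than half of replicate wells show activity change below -50%, luminescence cut by over half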;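 further: luciferase reports HSF-1 transcriptional activity via heat shock element; 0% = median of DMSO wells and -100% = zero luminescence signal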
# Hep lipid drop: hepatic lipid droplet formation modulation | 240,000 compounds, 0.4% hits | AML12 mouse hepatocytes, oleate lipid droplets, BODIPY imaging | AID 1656 | inhibition, % at 6.5 µM;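 active means lipid droplet intensity inhibited by at least 50%, with more than 500 cells counted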
#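 Test system: AML12 hepatocytes (mouse); reagent: oleate loading, 100 µM; dosing: one dose, 6.5 µM compound; incubation: overnight exposure; signal: fluorescence imaging, 20x objective, two fields per well; read-out basis: % inhibition of corrected integrated BODIPY droplet signal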
# CHT block: inhibits the human high affinity choline transporter. Q9GZV3. CHT-expressing cells, membrane potential dye, choline response; active compounds read low. B-score at 10 µM. 310,000 compounds, 0.86% hits. AID 488975;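 active means B-score over 3 SD under the library average, and starting fluorescence ratio not unusually high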;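 further: choline stimulus applied at its EC90 after an EC20 pre-addition; B-score computed on integrated fluorescence ratio after choline addition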
# PHOSPHO1 block: PHOSPHO1 (human) inhibition. 290,000 compounds, 1.1% hits. AID 1565. inhibition, % at 13.3 µM. recombinant PHOSPHO1, absorbance phosphatase assay; in the data active means inhibition above about 60%
# Target sequence (Q8TCT1 whole entry, looked up): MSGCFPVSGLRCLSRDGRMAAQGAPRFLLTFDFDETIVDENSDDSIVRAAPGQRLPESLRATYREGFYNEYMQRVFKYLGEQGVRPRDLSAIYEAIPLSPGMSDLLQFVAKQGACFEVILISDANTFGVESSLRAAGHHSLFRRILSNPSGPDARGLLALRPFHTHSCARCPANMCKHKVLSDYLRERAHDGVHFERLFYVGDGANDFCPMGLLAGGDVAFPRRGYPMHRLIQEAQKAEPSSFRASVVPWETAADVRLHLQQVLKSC
# CHT allo act: allosteric activators of human choline transporter CHT | Q9GZV3 | CHT-expressing cells, membrane potential dye, choline EC20; active compounds read high; LV-AA mutant CHT in HEK293 cells | B-score at 10 µM | 310,000 compounds, 0.49% hits | AID 488977;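 active means initial fluorescence not abnormally high and integrated response B-score, plate-corrected, over 3 SD above library mean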
# HSF-1 act: increases HSF-1 driven luciferase reporter signal. NIH3T3-HGL HSF-1 luciferase reporter, MG132, 8 h; 100% = twice DMSO control signal. AID 504408. activation, % at 9 µM. 300,000 compounds, 1.7% hits;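 active means mean replicate activation of at least 50% with a set share of replicates each reaching 50%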;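 further: 0% = median of the neutral control wells and 100% = twice that signal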
# CHT block conf: confirmation of human choline transporter CHT inhibitors; shares compounds with CHT block; CHT-expressing cells, choline membrane potential dye; LV-to-AA substituted CHT, HEK293 cells; CHT activity remaining % of control (active compounds read low), % at 10 µM; 2,400 compounds, 70% hits; AID 493221;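 active means choline transporter activity left, mean of duplicates at 10 µM, below buffer-only control mean minus 3 SD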;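 further: depolarization triggered by choline at its EC90 following an EC20 pre-addition; 0% = hemicholinium-3 full block and 100% = buffer-only control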
# HEK293 MPD ctr: activity in parental HEK293 cells lacking CHT; membrane potential ratio readout (active if shifted either direction beyond buffer ±3SD; no single direction) at 10 µM; AID 493222; 2,400 compounds, 4% hits; shares compounds with CHT block; membrane potential dye, choline response; active = decrease or increase beyond buffer ±3SD;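 further: parental cells lack the transporter so any hit is non-specific; ratio is peak minus trough fluorescence over baseline after EC90 choline challenge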
# * hit, by the source's call; i = inactive; nt = not tested or not shown. In the library only some 4.9% were active in any assay of this set; here they are far more common.
SMILES,HSF1 inh,Hep lipid drop,CHT block,PHOSPHO1 block,CHT allo act,HSF-1 act,CHT block conf,HEK293 MPD ctr
Cc1ccc(C(=O)Nc2cccc(C(F)(F)F)c2)cc1NC(=O)c1csc(-c2ccncc2)n1,-16.7,nt,-7.99*,4.5,i,-32.2,24.8%*,i
CN1CCN(C(=O)CCCN2C(=O)/C(=C/c3ccccc3)SC2=S)CC1,8.4,-8.3,-6.63*,23.7,i,10.9,45.9%*,i
O=C(NCCc1ccccc1)C1COc2ccccc2O1 (configuration not stated),8.5,nt,i,41.9,i,2.5,nt,nt
C=CCSc1nc(N)c(C(=O)Nc2ccccc2C)cc1C(N)=O,-2.3,8.9,i,-6.7,i,4.4,nt,nt
CCSCCOC(=O)C1=C(C)NC(=O)NC1c1cccc(OC)c1OC (configuration not stated),2.8,nt,i,-2.2,i,15.5,nt,nt
CC(C)=CCc1c(O)cc2oc3c(CC=C(C)C)c(O)c(O)c(CC=C(C)C)c3c(=O)c2c1O,7.8,5.4,-6.51*,31.1,i,1.2,i,i
COc1ccc(/C=N/NC(=O)C(N)=O)c(OC)c1OC,0.1,0.2,i,19.2,i,7.2,nt,nt
CCOC(=O)C1CCN(CCC(=O)Nc2ccc(C)c(C)c2)CC1,nt,28.4,i,8.0,i,nt,nt,nt
Clc1cccc(Cl)c1CSc1nnc2ccccn12,18.7,-3.6,i,-0.8,i,22.2,nt,nt
COc1ccc(CN(CC2CCC(C(=O)O)CC2)C(=S)Nc2ccc(C)c(Cl)c2)cc1 (configuration not stated),-17.1,7.2,i,-24.8,i,-14.4,nt,nt
NC(=O)CC(NC(=O)c1ccccc1)c1ccc(N2CCc3ccccc3C2)c([N+](=O)[O-])c1 (configuration not stated),8.7,nt,-9.49*,-13.0,i,-0.2,17.9%*,i
COc1cc(O)c(C(CC(=O)N2CCCC(C)C2)c2ccc(N(C)C)cc2)c(OC)c1 (configuration not stated),4.1,-26.9,i,35.3,i,4.1,nt,nt
Cc1cc(-c2n[nH]c(=S)n2Cc2ccco2)n(C)n1,-2.0,4.9,i,-20.6,i,12.5,nt,nt
CCn1cc(C(=O)O)c(=O)c2cc(F)c(N3CCN(C(=S)NC(=O)c4ccccc4Br)CC3)cc21,-4.2,-3.1,i,24.0,i,-1.5,nt,nt
NS(=O)(=O)c1ccc(CNc2ccc3ccccc3n2)cc1,7.3,1.0,-9.28*,4.0,i,22.6,21.4%*,i
Cc1nc2sc(C(c3cccc(F)c3)N3CCN(C(=O)c4ccco4)CC3)c(O)n2n1 (configuration not stated),1.5,-1.0,i,26.8,i,6.7,nt,nt
COc1ccc(S(=O)(=O)N2CN3CCN(C3)C2)cc1OC,7.8,-1.8,i,-6.8,i,47.2,nt,nt
CCOc1ccc(N(CC(=O)Nc2ccccc2Cl)S(C)(=O)=O)cc1,-22.2,3.9,i,34.8,i,-37.1,nt,nt
CCN1CCN(c2cc(C)c3cc(NC(=S)N4CCOCC4)ccc3n2)CC1,-3.5,7.8,-5.85*,20.3,i,4.4,38.6%*,i
CC(C)(C)[C@H]1CCC(=O)N([C@H](CN=[N+]=[N-])Cc2ccccc2)CC1,1.9,-46.7,-5.15*,-41.1,i,0.1,i,i
Clc1cccc(CNCCNCc2cccc(Cl)c2)c1,-4.6,-2.6,-7.01*,44.8,i,3.8,69.8%*,i
Cc1ccc(S(=O)(=O)Oc2cccc(/C=N/n3cnnc3)c2)cc1,-7.8,-24.0,-10.4*,1.9,i,2.2,55.8%*,i
COCCCNC(=O)CSc1ccc(Cl)cc1,-1.4,10.2,i,6.3,i,-6.7,nt,nt
CCOC(=O)CC(=O)CSc1nc2c(cc1C#N)CCC2,-5.6,nt,i,53.2,i,-12.3,nt,nt
CSCCCNC(=O)c1ccc(OC2CCN(CCc3ccccc3)CC2)cc1,4.4,-10.1,-5.99*,22.6,i,4.8,51.4%*,4.83*
Cc1cc(C(=O)CSc2nnc(N)s2)c(C)n1CCc1ccc(F)cc1,7.3,nt,i,-54.7,i,15.6,nt,nt
